ChEMBL document CHEMBL4261567, “Phenylethynyl-substituted Heterocycles Inhibit Cyclin D1 and Induce the Expression of Cyclin-dependent Kinase Inhibitor p21Wif1/Cip1 in Colorectal Cancer Cells” (Medchemcomm, 2018)
The source made the active and inactive calls. The rule behind the calls is not given here.

Assays:
LS174T [1] = experiment: Antiproliferative activity against human LS174T cells assessed as inhibition of cell proliferation at 10 uM after 4 days by Vi-Cell cell viability analyzer based method relative to control; assay type: functional; settings: 96 h
Summary of the method: (§1)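 Cells (colon LS174T, HT-29, Caco2; lung epithelial BEAS-2B; fibroblast HEL 299) were kept in RPMI or DMEM with 5% or 10% FBS plus 1% penicillin/streptomycin. 3 × 10^4 cells per well were exposed to DMSO or compound. After 4 days, cell number and viability were counted on a Vi-Cell analyzer. Results are given as percent inhibition of proliferation at the stated concentration.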

LS174T [2] = experiment: Antiproliferative activity against human LS174T cells assessed as inhibition of cell proliferation at 1 uM after 4 days by Vi-Cell cell viability analyzer based method relative to control; assay type: functional; settings: 96 h; summary of the method: as §1
LS174T [3] = experiment: Antiproliferative activity against human LS174T cells assessed as inhibition of cell proliferation at 100 nM after 4 days by Vi-Cell cell viability analyzer based method relative to control; assay type: functional; settings: 96 h; summary of the method: as §1
Caco-2 [4] = experiment: Antiproliferative activity against human Caco2 cells assessed as inhibition of cell proliferation at 1 uM after 4 days by Vi-Cell cell viability analyzer based method relative to control; assay type: functional; settings: Caco-2, 96 h; summary of the method: as §1
HT-29 [5] = experiment: cells; settings: Homo sapiens, HT-29, 96 h, read-out: INH
Caco-2 [6] = experiment: cells; settings: Homo sapiens, Caco-2, 96 h, read-out: INH
[7] = Cytotoxicity against human HEL299 cells assessed as inhibition of cell proliferation at 1 uM after 4 days by Vi-Cell cell viability analyzer based method relative to control; design: species or system HEL 299; summary of the method: as §1
[8] = Cytotoxicity against human BEAS2B cells assessed as inhibition of cell proliferation at 1 uM after 4 days by Vi-Cell cell viability analyzer based method relative to control; design: species or system BEAS-2B; summary of the method: as §1
[9] = Cytotoxicity against human HEL299 cells assessed as inhibition of cell proliferation at 10 uM after 4 days by Vi-Cell cell viability analyzer based method relative to control; design: species or system HEL 299; summary of the method: as §1
[10] = Cytotoxicity against human BEAS2B cells assessed as inhibition of cell proliferation at 10 uM after 4 days by Vi-Cell cell viability analyzer based method relative to control; design: species or system BEAS-2B; summary of the method: as §1
HT-29 [11] = experiment: Antiproliferative activity against human HT-29 cells assessed as inhibition of cell proliferation at 1 uM after 4 days by Vi-Cell cell viability analyzer based method relative to control; assay type: functional; settings: HT-29, 96 h; summary of the method: as §1
LS174T [12] = experiment: Antiproliferative activity against human LS174T cells assessed as inhibition of cell proliferation at 30 nM after 4 days by Vi-Cell cell viability analyzer based method relative to control; assay type: functional; settings: 96 h; summary of the method: as §1
LS174T [13] = experiment: Antiproliferative activity against human LS174T cells assessed as inhibition of cell proliferation after 4 days by Vi-Cell cell viability analyzer based method; assay type: functional; settings: 96 h
Summary of the method: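 LS174T cells in RPMI or DMEM with 5% or 10% FBS plus 1% penicillin/streptomycin were seeded at 3 × 10^4 cells per well. They were treated with DMSO or a range of compound concentrations, and cell number and viability were counted on a Vi-Cell analyzer after 4 days. IC50 was fitted from the dose-response curve.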

[14] = target: G1/S-specific cyclin-D1 (Homo sapiens) (UniProt P24385); experiment: Inhibition of cyclin D1 in human LS174T cells assessed as reduction in protein level at 300 nM by Western blot analysis; assay type: cell-based
Sequence of G1/S-specific cyclin-D1 (Homo sapiens) (P24385 whole entry, canonical isoform): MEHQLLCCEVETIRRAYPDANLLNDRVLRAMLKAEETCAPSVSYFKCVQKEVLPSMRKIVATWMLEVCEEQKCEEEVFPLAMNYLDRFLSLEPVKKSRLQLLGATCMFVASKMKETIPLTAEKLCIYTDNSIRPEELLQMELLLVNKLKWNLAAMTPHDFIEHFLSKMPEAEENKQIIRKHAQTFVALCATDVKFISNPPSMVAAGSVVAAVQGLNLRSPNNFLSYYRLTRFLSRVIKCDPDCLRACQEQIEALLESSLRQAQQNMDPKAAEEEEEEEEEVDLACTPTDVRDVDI
Summary of the method: (§2)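 LS174T cells were treated at 300 nM. Lysates were western blotted with antibodies to cyclin D1 and p21Wif1/Cip1, using β-tubulin as the loading control.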

[15] = target: G1/S-specific cyclin-D1 (Homo sapiens) (UniProt P24385); experiment: Inhibition of cyclin D1 in human LS174T cells assessed as induction of p21 waf1/cip1 expression at 300 nM by Western blot analysis; assay type: cell-based; summary of the method: as §2
[16] = target: S-adenosylmethionine synthase isoform type-2 (Homo sapiens) (UniProt P31153); experiment: Binding affinity to GST-tagged MAT2A (unknown origin) expressed in Escherichia coli BL21 by Western blot based pull down assay
Sequence of S-adenosylmethionine synthase isoform type-2 (Homo sapiens) (P31153 whole entry, looked up, canonical isoform): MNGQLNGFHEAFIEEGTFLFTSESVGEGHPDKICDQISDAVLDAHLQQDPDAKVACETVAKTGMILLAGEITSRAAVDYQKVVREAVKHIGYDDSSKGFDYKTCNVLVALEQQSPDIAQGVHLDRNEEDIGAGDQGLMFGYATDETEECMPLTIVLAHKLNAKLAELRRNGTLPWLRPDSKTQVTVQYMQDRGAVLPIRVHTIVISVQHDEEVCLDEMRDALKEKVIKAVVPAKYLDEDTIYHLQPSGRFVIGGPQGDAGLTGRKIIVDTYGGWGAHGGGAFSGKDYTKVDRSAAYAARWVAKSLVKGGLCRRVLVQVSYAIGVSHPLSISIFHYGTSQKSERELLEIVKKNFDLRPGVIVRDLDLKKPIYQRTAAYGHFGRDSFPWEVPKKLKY
Summary of the method: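 Recombinant MAT2A was incubated with or without the biotinylated probe, and the complex was captured on streptavidin beads. Bound protein was eluted with 2.5 mM D-(+)-biotin, run on 10% SDS-PAGE, and detected by western blot with an anti-MAT2A antibody.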

| Compound | inhibition at 10 µM (LS174T [1]) | inhibition at 1 µM (LS174T [2]) | inhibition at 0.1 µM (LS174T [3]) | also measured |
| --- | --- | --- | --- | --- |
| Fc1cccc(F)c1C#Cc1ccc2ncccc2c1 | 80.1% | 11% | – | – |
| Fc1cccc(F)c1C#Cc1ccc(-n2cccc2)cc1 | 96.7% | 77.5% | 11% | – |
| Fc1cccc(F)c1C#Cc1ccc2cccnc2c1 | 99.4% | 90.7% | 2.9% | – |
| O=c1[nH]cc(F)c(=O)[nH]1 [FLUOROURACIL] | 82.3% | 6.5% | – | inhibition at 1 µM (Caco-2 [4]): 37.7%; inhibition at 10 µM (HT-29 [5]): 82.9%; inhibition at 10 µM (Caco-2 [6]): 60.2%; inhibition at 96 h, 1 µM [7]: 12.1%; inhibition at 96 h, 1 µM [8]: 4.5%; inhibition at 96 h, 10 µM [9]: 64.6%; inhibition at 96 h, 10 µM [10]: 57.5%; inhibition at 1 µM (HT-29 [11]): 11.6% |
| Fc1cccc(F)c1C#Cc1ccc2[nH]ccc2c1 | 91.5% | 52.9% | – | – |
| CN1CCN(c2ccc(C#Cc3c(F)cccc3F)cc2)CC1 | 99.6% | 19.9% | – | – |
| Fc1cccc(F)c1C#Cc1cncc2ccccc12 | 87.9% | 16.5% | – | – |
| Fc1ccc2cc(C#Cc3c(F)cccc3F)cnc2c1 | 95.1% | 69.4% | 14.8% | – |
| Fc1cccc(F)c1C#Cc1ccc2ccccc2n1 | 93.8% | 67.3% | 6.1% | – |
| CN(C)c1ccc2cc(C#Cc3c(F)cccc3F)ccc2n1 | 38.7% | 2% | – | – |
| Fc1cccc(F)c1C#Cc1cc2ccccc2nc1Cl | 85.1% | 28.4% | – | – |
| CNc1ncc(C#Cc2c(F)cccc2F)c2ccccc12 | 98.9% | 99.8% | 99.5% | inhibition at 1 µM (Caco-2 [4]): 58.3%; inhibition at 0.03 µM (LS174T [12]): 94.5%; inhibition at 96 h, 1 µM [7]: 6.3%; IC50 (LS174T [13]): 4.2 nM; inhibition at 96 h, 1 µM [8]: 5.8%; inhibition at 96 h, 10 µM [9]: 9.5%; inhibition [14]: Active; inhibition [15]: Active; inhibition at 96 h, 10 µM [10]: 19.2%; inhibition at 1 µM (HT-29 [11]): 76.8% |
| CN(C)c1ncc(C#Cc2c(F)cccc2F)c2ncccc12 | 85.2% | 87.9% | 59.5% | – |
| Fc1cccc(F)c1C#Cc1cnc2ccccc2c1Cl | 80.4% | 51.5% | 0% | – |
| Fc1cccc(F)c1C#Cc1cnc2[nH]ccc2c1 | 77.9% | 17.3% | – | – |
| CN(C)c1ccc(C#Cc2c(F)cccc2F)cc1 | – | – | – | IC50 (LS174T [13]): 25.1 nM; inhibition [14]: Active; inhibition [15]: Active |
| Fc1cccc(F)c1C#Cc1cccc2[nH]ncc12 | 96.2% | 19.8% | – | – |
| CN(CC(=O)NCCOCCOCCNC(=O)CCCC[C@@H]1SC[C@@H]2NC(=O)N[C@@H]21)c1ccc(C#Cc2c(F)cccc2F)c2ccccc12 | – | – | – | Activity [16]: Active |
| CN1CCN(c2ncc(C#Cc3c(F)cccc3F)c3ccccc23)CC1 | 100% | 23.2% | – | – |
| Fc1cccc(F)c1C#Cc1cnc2c(F)cccc2c1 | 89.1% | 63.6% | 8.8% | – |
| CN(C)c1ncc(C#Cc2c(F)cccc2F)c2ccccc12 | 97.6% | 99.5% | 81.7% | inhibition at 1 µM (Caco-2 [4]): 54.5%; inhibition at 0.03 µM (LS174T [12]): 86%; inhibition at 96 h, 1 µM [7]: 13.9%; IC50 (LS174T [13]): 11.8 nM; inhibition at 96 h, 1 µM [8]: 1.5%; inhibition at 96 h, 10 µM [9]: 11.7%; inhibition [14]: Active; inhibition [15]: Active; inhibition at 96 h, 10 µM [10]: 16.2%; inhibition at 1 µM (HT-29 [11]): 35.9% |
| Fc1cccc(F)c1C#Cc1ccc2nccc(Cl)c2c1 | 89.7% | 43.8% | – | – |
| Nc1ncc(C#Cc2c(F)cccc2F)c2ccccc12 | 93.1% | 86.2% | 35.5% | – |
| Cn1ncc2ccc(C#Cc3c(F)cccc3F)cc21 | 98.1% | 85.9% | 0% | – |
| Fc1cccc(F)c1C#Cc1ccc2cncnc2c1 | 96.3% | 33.8% | – | – |
| Fc1cccc(F)c1C#Cc1ccc2[nH]ncc2c1 | 82.9% | 17.6% | – | – |
